Experimental data as given in ChEMBL document CHEMBL4184268, “Design, synthesis, and biological evaluation of inhibitors of the NADPH oxidase, Nox4” (Bioorg Med Chem, 2018).
Calls of active or inactive are those of the source. The rule behind the calls is not given here.

How the values were obtained:
[1] = Effect on hydrogen peroxide radical scavenging activity up to 100 uM measured after 5 mins by Amplex Red assay; assay type: functional
Summary of the method: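 Cell-free H2O2 consumption. Exogenous H2O2 incubated 5 min with compound (1–100 μM) in reaction buffer. Amplex Red/horseradish peroxidase then added for 30 min at room temperature in the dark. Resorufin read at ex 530/em 590 nm. DMSO solvent control. Means ± SEM of 3 independent experiments, one-way ANOVA with Dunnett's test.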

NADPH oxidase 4 = molecular target: T1, NADPH oxidase 4 (Homo sapiens, UniProt Q9NPH5); assay: Inhibition of Nox4 in HASMCs assessed as reduction in TGFbeta-induced increase in smooth muscle alpha actin level pretreated for 30 mins followed by TGFbeta stimulation after 24 hrs by Western blot analysis
T1 sequence (Q9NPH5 whole entry): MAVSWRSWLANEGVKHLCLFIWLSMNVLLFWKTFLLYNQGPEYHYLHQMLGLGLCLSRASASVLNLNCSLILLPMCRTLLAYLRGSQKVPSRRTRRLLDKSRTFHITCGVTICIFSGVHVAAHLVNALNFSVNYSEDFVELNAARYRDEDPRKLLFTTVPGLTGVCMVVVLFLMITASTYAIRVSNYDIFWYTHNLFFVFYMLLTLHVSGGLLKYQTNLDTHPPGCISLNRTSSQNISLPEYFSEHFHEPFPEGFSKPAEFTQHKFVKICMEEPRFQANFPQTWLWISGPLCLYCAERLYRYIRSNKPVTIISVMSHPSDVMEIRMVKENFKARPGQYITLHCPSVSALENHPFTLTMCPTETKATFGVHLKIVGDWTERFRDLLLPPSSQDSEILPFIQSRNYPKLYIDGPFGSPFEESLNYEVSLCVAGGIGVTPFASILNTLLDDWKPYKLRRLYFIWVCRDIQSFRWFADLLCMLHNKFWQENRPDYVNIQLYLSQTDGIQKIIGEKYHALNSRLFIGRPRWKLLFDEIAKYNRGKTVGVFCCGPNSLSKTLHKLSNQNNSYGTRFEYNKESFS
Summary of the method: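 HASMs (<passage 10) at 80% confluence, serum-reduced (0.1% FBS) 24 h, pretreated 30 min with compound (1–100 μM), then TGF-β 2 ng/ml for 24 h. Lysates blotted for α-SMA normalized to β-tubulin, ECL detection. TGF-β alone set as 100%. IC50 by non-linear regression, means ± SEM from 3–4 independent experiments.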

[2] = Cytotoxicity against HASMCs assessed as cell viability at 100 uM after 24 hrs by calcein/AM/ethidium homodimer-1 staining based fluorescence microscopic analysis relative to control; settings: human, HASMC cells; read-out: Activity
Summary of the method: (§1)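 HASMs (before passage 10) grown to 80% confluence, then serum-reduced (0.1% FBS) for 24 h. Cells were pretreated with compound for 30 min, then given TGF-β (2 ng/ml) for 24 h. Stained with calcein/AM (2 μM) and ethidium homodimer-1 (4 μM) for 10 min at room temperature, read by fluorescence microscopy. Controls: untreated cells as negative, 70% ethanol for 30 min as positive.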

[3] = Effect on hypoxanthine/xanthine oxidase-induced superoxide radical scavenging activity up to 100 uM incubated for 1 min measured for 15 mins by cytochrome C assay; assay type: functional
Summary of the method: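 Superoxide from hypoxanthine (100 μM)/xanthine oxidase in PBS with catalase (200 U/mL), compound 1–100 μM, detected by cytochrome C (46 μM) reduction at 550 nm. After 1 min stabilization, read kinetically 1/min for 15 min. Linear slope gave % scavenging. SOD (575 U/mL) as positive control. Means ± SEM of 4 experiments, ANOVA/Dunnett.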

HASMC = assay: Effect on TGFbeta-induced Nox4 mRNA expression in HASMCs at 1 to 100 uM pretreated for 30 mins followed by TGFbeta addition measured after 24 hrs by qPCR analysis; assay type: functional, cell-based; settings: Homo sapiens
[4] = Cytotoxicity against HASMCs assessed as cell viability at 10 uM after 24 hrs by calcein/AM/ethidium homodimer-1 staining based fluorescence microscopic analysis relative to control; settings: human, HASMC cells; read-out: Activity; summary of the method: as §1

Structure (SMILES)	Activity [1]	IC50 (NADPH oxidase 4) [µM]	viability at 24 h, 100 µM [2] [%]	Activity [3]	Activity (HASMC)	viability at 24 h, 10 µM [4] [%]
COc1ccc(S(=O)(=O)N2CCCN(c3ccc(C(F)(F)F)cc3)C2=O)cc1	inactive	27	92	inactive	inactive	
O=C1N(c2ccc(C(F)(F)F)cc2)CCCN1S(=O)(=O)c1ccc(F)cc1	inactive	3.7	100	inactive	inactive	
COc1ccc(S(=O)(=O)N2CCN(c3ccc(C(F)(F)F)cc3)C2=O)cc1	inactive	0.5		inactive	inactive	97
